Measurements taken from ChEMBL document CHEMBL2417404, “Synthesis and structure-activity relationship (SAR) of 2-methyl-4-oxo-3-oxetanylcarbamic acid esters, a class of potent N-acylethanolamine acid amidase (NAAA) inhibitors” (J Med Chem, 2013).
Values belong to the compound of their own block, whether it stands above or below them.

Tests used:
[1] = molecular target: T1, N-acylethanolamine-hydrolyzing acid amidase (Rattus norvegicus, UniProt Q5KTC7); assay: Inhibition of Sprague Dawley rat lung native NAAA enzyme using heptadecenoylethanolamide as substrate preincubated for 30 mins followed by substrate addition measured after 30 mins by UPLC-MS analysis
T1 sequence (Q5KTC7 whole entry): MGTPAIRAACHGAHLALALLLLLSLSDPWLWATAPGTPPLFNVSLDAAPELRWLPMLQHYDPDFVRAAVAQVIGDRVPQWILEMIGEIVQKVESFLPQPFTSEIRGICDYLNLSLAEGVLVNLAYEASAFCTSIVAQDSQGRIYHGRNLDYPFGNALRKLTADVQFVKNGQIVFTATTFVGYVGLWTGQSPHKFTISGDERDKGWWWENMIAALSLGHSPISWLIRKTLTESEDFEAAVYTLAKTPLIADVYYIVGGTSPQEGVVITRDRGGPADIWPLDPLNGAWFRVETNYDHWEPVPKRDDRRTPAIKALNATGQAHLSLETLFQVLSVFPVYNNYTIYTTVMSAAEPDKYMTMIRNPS
Procedure, shortened: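 Native enzyme from lungs of male Sprague-Dawley rats (275-300 g). Lungs were homogenized in 20 mM Tris-HCl pH 7.4 with 0.32 M sucrose, spun at 800g, then the supernatant at 12000g. The pellet was freeze/thawed in PBS, and the final 105000g pellet was used. Protein (10 μg) was preincubated with compound or vehicle for 30 min at 37 °C in NaH2PO4/citrate buffer pH 4.5 with 0.1% Triton X-100 and 3 mM DTT. Then 50 μM substrate, 37 °C, 30 min, duplicates. Heptadecenoic acid quantified against heptadecanoic acid internal standard. IC50 by fixed-slope nonlinear regression.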

[2] = molecular target: T2, Acid ceramidase (Rattus norvegicus) (UniProt Q6P7S1); assay: Inhibition of rat lung acid ceramidase overexpressed in HEK293 cells using N-Lauroyl ceramide as substrate preincubated at 10 uM for 30 mins followed by substrate addition by LC-MS analysis; format: cell-based
T2 sequence (whole entry): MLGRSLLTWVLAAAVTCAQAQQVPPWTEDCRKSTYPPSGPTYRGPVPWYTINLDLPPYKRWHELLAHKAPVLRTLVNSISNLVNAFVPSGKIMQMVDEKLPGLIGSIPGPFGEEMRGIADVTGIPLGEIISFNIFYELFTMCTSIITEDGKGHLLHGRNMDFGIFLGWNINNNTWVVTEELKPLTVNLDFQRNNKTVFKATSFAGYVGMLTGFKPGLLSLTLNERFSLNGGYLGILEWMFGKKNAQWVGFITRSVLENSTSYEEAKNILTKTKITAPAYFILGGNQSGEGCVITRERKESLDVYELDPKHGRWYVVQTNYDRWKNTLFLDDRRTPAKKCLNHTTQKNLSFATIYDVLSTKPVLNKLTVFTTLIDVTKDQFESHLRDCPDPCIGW
Procedure, shortened: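 Enzyme (25 μg) from HEK293 cells overexpressing rat AC was preincubated with compound for 30 min at 37 °C in 100 mM NaH2PO4, 100 mM trisodium citrate, 0.1% Triton X-100, 3 mM DTT, pH 4.5. Then 100 μM N-lauroyl ceramide was added. Lauric acid (m/z 199) was measured by negative-ion LC-MS with heptadecanoic acid (m/z 269) as internal standard.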

[3] = molecular target: T3, Fatty-acid amide hydrolase 1 (Rattus norvegicus) (UniProt P97612); assay: Inhibition of rat brain FAAH using [3H]anandamide as substrate preincubated at 10 uM for 10 mins followed by substrate addition by liquid scintillation counting
T3 sequence (whole entry): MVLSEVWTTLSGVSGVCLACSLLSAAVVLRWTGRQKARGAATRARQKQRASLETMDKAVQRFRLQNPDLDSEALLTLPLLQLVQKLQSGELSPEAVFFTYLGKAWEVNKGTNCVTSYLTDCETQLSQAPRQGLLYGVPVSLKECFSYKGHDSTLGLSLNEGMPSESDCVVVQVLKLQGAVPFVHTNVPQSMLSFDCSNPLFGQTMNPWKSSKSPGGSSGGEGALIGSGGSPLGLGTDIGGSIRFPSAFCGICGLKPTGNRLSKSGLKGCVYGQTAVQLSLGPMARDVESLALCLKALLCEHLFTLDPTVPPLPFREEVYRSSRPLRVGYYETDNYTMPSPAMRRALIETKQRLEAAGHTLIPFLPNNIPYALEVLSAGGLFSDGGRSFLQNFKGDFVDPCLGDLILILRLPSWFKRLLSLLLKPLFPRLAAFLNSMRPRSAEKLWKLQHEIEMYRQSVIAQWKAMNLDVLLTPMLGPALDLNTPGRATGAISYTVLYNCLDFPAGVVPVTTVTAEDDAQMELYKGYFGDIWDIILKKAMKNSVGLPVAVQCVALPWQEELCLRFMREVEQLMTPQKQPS
Procedure, shortened: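 Rat brain homogenate (50 μg protein) was preincubated with compound for 10 min. Then 30 min at 37 °C with 1 μM cold AEA plus 0.6 nM [3H]AEA in 50 mM Tris pH 7.4 containing 0.05% fatty-acid-free BSA. Stopped with cold CHCl3/MeOH 1:1, and the aqueous phase was counted.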

[4] = Selectivity ratio of IC50 for rat NAAA to IC50 for human NAAA
[5] = molecular target: T4, N-acylethanolamine-hydrolyzing acid amidase (Homo sapiens, UniProt Q02083); assay: Inhibition of C-terminal His-6-tagged recombinant human spleen NAAA enzyme expressed in HEK293 cells; format: cell-based
T4 sequence (Q02083 whole entry): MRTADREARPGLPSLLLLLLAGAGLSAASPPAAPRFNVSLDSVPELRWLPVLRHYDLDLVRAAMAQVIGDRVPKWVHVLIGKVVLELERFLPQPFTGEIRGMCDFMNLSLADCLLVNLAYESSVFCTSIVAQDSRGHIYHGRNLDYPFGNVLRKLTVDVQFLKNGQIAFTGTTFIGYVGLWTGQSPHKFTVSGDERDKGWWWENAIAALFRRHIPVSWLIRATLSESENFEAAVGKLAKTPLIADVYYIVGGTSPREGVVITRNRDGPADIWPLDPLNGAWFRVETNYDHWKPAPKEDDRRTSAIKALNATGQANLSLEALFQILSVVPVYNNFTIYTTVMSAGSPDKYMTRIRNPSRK
Procedure, shortened: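 Stable HEK293 clone (G418 selection) expressing h-NAAA; cell pellets sonicated, then membrane fraction prepared by centrifugation with a freeze/thaw step. 10 μg protein preincubated 30 min at 37 °C with inhibitor in citrate/phosphate buffer pH 4.5 (0.1% Triton X-100, 3 mM DTT). Duplicates then given 50 μM 10-cis-heptadecenoylethanolamide for 30 min at 37 °C. Heptadecenoic acid measured by UPLC-MS; IC50 from fixed-slope nonlinear regression.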

SMILES: C[C@@H]1OC(=O)[C@@H]1N(C)C(=O)OCCCCCc1ccccc1
IC50 [1]: Not Active

SMILES: C[C@@H]1OC(=O)[C@@H]1NC(=O)OCc1cccc(-c2ccccc2)c1
IC50 ([1]; read-out: IC50): 23000 nM

SMILES: C[C@@H]1OC(=O)[C@@H]1NC(=O)OCCCOCc1ccccc1
inhibition [2]: < 10%
inhibition [3]: < 10%
IC50 [5]: 20 nM
Ratio IC50 [4]: 2

SMILES: CC(C)C(CCCCc1ccccc1)OC(=O)N[C@H]1C(=O)O[C@H]1C (single isomer, unassigned; diastereomer 2)
IC50 ([1]; read-out: IC50): 12200 nM

SMILES: CCCCCCC[C@H](C)OC(=O)N[C@H]1C(=O)O[C@H]1C
inhibition [2]: 45%
inhibition [3]: 19%
Ratio IC50 [4]: 2

SMILES: C[C@@H]1OC(=O)[C@@H]1NC(=O)OCc1ccc(-c2ccccc2)cc1
inhibition [2]: 30%
inhibition [3]: < 10%

SMILES: C[C@@H]1OC(=O)[C@@H]1NC(=O)OCCCCCc1ccccc1
inhibition [2]: < 10%
inhibition [3]: < 10%
Ratio IC50 [4]: 2

The remaining compounds from weak to strong by IC50 ([1]; read-out: IC50), led by results:

IC50 ([1]; read-out: IC50): 5100 nM
SMILES: CC(CCCCc1ccccc1)OC(=O)N[C@H]1C(=O)O[C@H]1C (single isomer, unassigned; diastereomer 2)

IC50 ([1]; read-out: IC50): 760 nM
SMILES: CCCCCOC(=O)N[C@H]1C(=O)O[C@H]1C

IC50 ([1]; read-out: IC50): 270 nM
SMILES: CCCCCCC[C@@H](C)OC(=O)N[C@H]1C(=O)O[C@H]1C

IC50 ([1]; read-out: IC50): 90 nM
SMILES: C[C@@H]1OC(=O)[C@@H]1NC(=O)OCCCc1ccccc1

IC50 ([1]; read-out: IC50): 80 nM
SMILES: CC(C)C(CCCCc1ccccc1)OC(=O)N[C@H]1C(=O)O[C@H]1C (stereo partly drawn)

IC50 ([1]; read-out: IC50): 60 nM
SMILES: CCCCCCCC(C)OC(=O)N[C@H]1C(=O)O[C@H]1C (mixture of isomers)

IC50 ([1]; read-out: IC50): 29 nM
SMILES: CC(CCCCc1ccccc1)OC(=O)N[C@H]1C(=O)O[C@H]1C (mixture of isomers)

IC50 ([1]; read-out: IC50): 20 nM
SMILES: C[C@H]1OC(=O)[C@@H]1NC(=O)OCCCCCc1ccccc1

IC50 ([1]; read-out: IC50): 18 nM
SMILES: CC(CCCCc1ccccc1)OC(=O)N[C@H]1C(=O)O[C@H]1C (single isomer, unassigned; diastereomer 1)

inhibition [2]: < 10%
inhibition [3]: < 10%
Ratio IC50 [4]: 2
IC50 ([1]; read-out: IC50): 13 nM
SMILES: C[C@@H]1OC(=O)[C@@H]1NC(=O)OCCCCCC1CCCCC1
